Experimental data reported in article PMC10739677 (Chembiochem : a European journal of chemical biology, 2023).

What was measured:
pure human GCLM protein = molecular target: T1, pure human GCLM protein (Homo sapiens, UniProt P48507); assay: Gel-based ABPP; type: binding
T1 sequence (P48507 1-274): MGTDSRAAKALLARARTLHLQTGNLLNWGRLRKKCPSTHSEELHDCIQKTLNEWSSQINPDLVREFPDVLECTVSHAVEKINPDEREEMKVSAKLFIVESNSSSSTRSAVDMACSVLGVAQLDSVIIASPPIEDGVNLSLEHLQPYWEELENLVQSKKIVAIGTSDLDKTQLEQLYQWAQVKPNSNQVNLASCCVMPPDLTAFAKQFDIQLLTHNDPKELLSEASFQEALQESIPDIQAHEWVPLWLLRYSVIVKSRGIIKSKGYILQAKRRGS
In short: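 Pure recombinant human GCLM (0.1 μg in 50 μL PBS) treated for 30 min at 37 °C with alkyne probe (10–100 μM final) or DMSO. In the competition format, protein is first preincubated with test compound for 30 min at 37 °C, then labelled with probe (50 μM final) for 2 h at 37 °C. Rhodamine-azide (1 μM final) appended by CuAAC, then reducing SDS-PAGE and in-gel fluorescence; silver stain confirms loading.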

[1] = molecular target: T2, GCL (pure human recombinant GCLC and GCLM) (Homo sapiens, UniProt P48506+P48507); assay: GCL functional assay; type: biochemical
T2 sequence (P48507 1-274): T1 sequence (P48507 1-274)
T2 sequence (P48506 1-637): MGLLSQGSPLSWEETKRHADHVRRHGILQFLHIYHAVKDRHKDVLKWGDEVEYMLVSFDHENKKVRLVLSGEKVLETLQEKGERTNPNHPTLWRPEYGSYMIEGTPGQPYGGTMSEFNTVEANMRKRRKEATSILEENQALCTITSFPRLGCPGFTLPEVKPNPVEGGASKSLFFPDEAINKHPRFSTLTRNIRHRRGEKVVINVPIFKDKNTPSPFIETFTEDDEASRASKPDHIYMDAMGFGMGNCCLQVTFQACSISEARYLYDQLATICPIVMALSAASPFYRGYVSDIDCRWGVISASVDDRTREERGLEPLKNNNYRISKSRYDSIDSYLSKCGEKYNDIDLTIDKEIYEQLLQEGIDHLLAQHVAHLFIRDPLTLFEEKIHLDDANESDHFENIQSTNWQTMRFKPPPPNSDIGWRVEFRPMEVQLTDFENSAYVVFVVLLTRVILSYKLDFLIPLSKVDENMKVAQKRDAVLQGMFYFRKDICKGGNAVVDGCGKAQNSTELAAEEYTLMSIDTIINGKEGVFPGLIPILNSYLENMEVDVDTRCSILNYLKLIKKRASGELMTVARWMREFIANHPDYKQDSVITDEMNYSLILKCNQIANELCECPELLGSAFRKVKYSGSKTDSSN

[2] = tested on: GSH levels in A2780 cells; assay: LC-MS/MS quantification of GSH levels, A2780; type: cell-based, human; details: SRM LC-MS/MS 4hr post treatment
[3] = tested on: A2780 ARID1A-negative ovarian cancer cells; assay: Cell viability by Hoechst staining, A2780; type: cell-based, human; details: Hoechst staining at 24 hr
In short: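 A2780 cells seeded at 6,000/well in 96-well plates and left to adhere overnight, then dosed with test compound or DMSO vehicle for 24 hr. Fixed and stained with 10% formalin plus Hoechst 33342 for 15 min in the dark at room temperature, then washed three times with PBS before fluorescence reading. Expressed as percentage of DMSO control, mean ± sem, n=6 biologically independent replicates.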

[4] = tested on: cysteines within proteins in A2780 cells; assay: isoTOP-ABPP cysteine chemoproteomic profiling; type: cell-based, human; details: A2780 cells treated 90 min; IA-alkyne 100 μM
siGCLM A2780 cells = assay: Cell viability after GCLM knockdown; type: cell-based, human; details: siGCLM vs siControl A2780, 24 hr treatment, Hoechst staining
[5] = tested on: GSH levels in RMG-1 cells; assay: LC-MS/MS quantification of GSH levels, RMG-1; type: cell-based, human; details: SRM LC-MS/MS 4hr post treatment
[6] = tested on: RMG-1 ARID1A-positive ovarian cancer cells; assay: Cell viability by Hoechst staining, RMG-1; type: cell-based, human; details: Hoechst staining at 24 hr
[7] = molecular target: T3, GCLM C114 (pure human GCLM and GCLC) (Homo sapiens, UniProt P48507); assay: LC-MS/MS analysis of EN25 adduct on GCL complex; type: binding; details: EN25 50 μM, 30 min at 37°C; tryptic digest LC-MS/MS
T3 sequence (P48507 1-274): T1 sequence (P48507 1-274)
T3 sequence (P48506 1-637 partner): T2 sequence (P48506 1-637)

A2780 cells = assay: Ferrostatin rescue experiment; type: cell-based, human; details: Ferrostatin-1 2 μM with EN25 50μM, A2780, 48 hr, Hoechst staining

SMILES | covalent labeling of GCLM (pure human GCLM protein; in-gel fluorescence after CuAAC with rhodamine-azide) | IC50 [1] [µM] | GSH levels [2] | competition of EN25-alkyne labeling of GCLM (pure human GCLM protein; pre-incubation 30 min at 37°C, then EN25-alkyne 50 μM for 2 h) | cell viability impairment [3] | proteome-wide selectivity: potential off-targets [4] | cell viability impairment upon GCLM knockdown (siGCLM A2780 cells) | GSH levels [5] | cell viability impairment [6] | site of covalent modification on GCL complex [7] | rescue of EN25-mediated cell viability impairment (A2780 cells)
C#CCOc1ccc(-c2ccc(CNC(=O)c3ccc(CNC(=O)C=C)cc3)cc2)cc1 [EN25-alkyne] | showed covalent labeling of GCLM | 3.6 | – | – | – | – | – | – | – | – | –
C=CC(=O)NCc1ccc(C(=O)Nc2ccc(Sc3ccc(C)c(C)c3)cc2)cc1 [EN25] | – | 16 | significantly lowered GSH levels in A2780 cancer cells | dose-responsive competition of this labeling by EN25 | more sensitive A2780 cancer cell line | nine potential off-targets of EN25 out of >5000 cysteines | GCLM knockdown with siRNA conferred hypersensitivity to EN25-mediated cell viability impairments | no changes observed in RMG-1 cells | RMG-1 cancer cells showed resistance to EN25-mediated cell viability impairments | selective and covalent EN25 modification of C114 on GCLM | –
CCOC(=O)c1ccc(NC2CCCCC2)c(N)c1 [ferrostatin, Ferrostatin-1] | – | – | – | – | – | – | – | – | – | – | attenuated the cell viability impairments conferred by EN25 treatment
